Rows were chosen to be rich in hits. Some 2.9% of all compounds tested hit in one or more screens of this group.
HSP90 refold inh: blocks HSP90-mediated luciferase refolding in reticulocyte lysate; inhibition, % at 5.6 µM; Rabbit reticulocyte lysate, luciferase refolding luminescence, 3 h; AID 1789; 0.91% of 290,000 active;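 active = inhibition above the screen-wide mean plus 3 SD, computed separately per campaign, cut at about 16% in these data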;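 note: inhibitors lower the luminescence because luciferase stays unfolded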
SENP1 FRET inh: blocks the human SENP1 SUMO protease catalytic domain; recombinant SENP1 catalytic domain, CyPet-SUMO1-YPet FRET cleavage; inhibition, % at 10 µM; Q9P0U3; 0.21% of 360,000 active; AID 624204;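 active = inhibition at least 30% at 10 µM, raw YFP signal under a set limit, fluorescence ratio 0.5 to 1.5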
Target sequence (Q9P0U3 419-644 limits assumed): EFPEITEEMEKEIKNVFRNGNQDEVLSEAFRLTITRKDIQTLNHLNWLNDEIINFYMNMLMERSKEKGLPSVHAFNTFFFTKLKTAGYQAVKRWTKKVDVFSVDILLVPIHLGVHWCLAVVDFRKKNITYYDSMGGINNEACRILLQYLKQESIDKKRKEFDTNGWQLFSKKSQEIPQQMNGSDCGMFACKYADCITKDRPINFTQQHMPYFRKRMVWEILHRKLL
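Material: hSENP1 catalytic domain, recombinant; medium: Tris pH 8 with BME, BSA, NP40 and catalase; compound: single concentration of 10 µM compound, 0.5% DMSO final; technique: FRET read of cyan and yellow fluorescence; timing: 50 min enzyme reaction, room temperature, light-protected; reagent: SFCypet-SUMO1-SFYpet substrate at 25 nM; control set: no-enzyme low, enzyme-DMSO high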
SENP8 block-1: inhibitors of human SENP8 protease. Q96LD8. purified SENP8, Z-RLRGG-aminoluciferin cleavage, luminescence. inhibition, % at 10 µM. 1.2% of 330,000 active. AID 2540; in the data active = inhibition above about 50%
SENP8 block-2: inhibitors of human SENP8 protease; 0.64% of 360,000 active; AID 602440; inhibition, % at 20 µM; recombinant SENP8, Nedd8 substrate fluorescence; Q96LD8; in the data active = inhibition mostly above about 40%, no sharp cut-off; inactive = mostly below about 27%
SENP6 inh: inhibitors of human SENP6 protease; inhibition, % at 10 µM; AID 2599; 1.8% of 330,000 active; Q9GZR1; Recombinant SENP6 catalytic domain, aminoluciferin luminescence;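 active = inhibition above about 50% at the single tested dose, limit read from the data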
SENP7 inh: blocks the human protease SENP7; recombinant SENP7, Z-RLRGG-aminoluciferin luminescence, 40 min; inhibition, % at 5 µM; Q9BQF6; 1.5% of 330,000 active;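 active = inhibition above about 50% at the single test dose, limit read from the data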
Target sequence (Q9BQF6 706-1050 limits assumed): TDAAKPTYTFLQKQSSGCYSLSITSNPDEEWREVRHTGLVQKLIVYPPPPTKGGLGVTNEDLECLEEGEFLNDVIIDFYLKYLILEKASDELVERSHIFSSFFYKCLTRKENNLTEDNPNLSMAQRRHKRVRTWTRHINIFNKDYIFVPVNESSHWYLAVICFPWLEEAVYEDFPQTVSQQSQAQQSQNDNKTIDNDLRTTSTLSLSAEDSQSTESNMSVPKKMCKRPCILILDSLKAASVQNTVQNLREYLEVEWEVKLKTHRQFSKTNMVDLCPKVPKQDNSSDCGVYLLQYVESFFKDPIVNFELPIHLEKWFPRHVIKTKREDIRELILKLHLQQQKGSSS
Numbers stand for hits.

What do the screens show for `C[C@H](CO)N1C[C@H](C)[C@@H](CN(C)S(=O)(=O)c2ccccc2)Oc2c(NC(=O)NC3CCCCC3)cccc2C1=O`?
SENP1 FRET inh: inactive; SENP8 block-1: inactive; SENP8 block-2: inactive; SENP6 inh: inactive; SENP7 inh: inactive

Results for CC[C@]1(C(=O)OC)[C@H]2C(=O)N(Cc3ccccc3)C(=O)[C@H]2[C@H]2CN=C(SC)N21 ?
SENP1 FRET inh: inactive; SENP8 block-2: inactive; SENP7 inh: inactive

Results for CCOC(=O)/C=C(\C)Sc1cc(O)c2ccccc2c1O ?
HSP90 refold inh: inactive; SENP1 FRET inh: inactive; SENP8 block-2: 48

How did Cc1ccc(NC(=O)c2onc(C)c2Cl)cc1 do in these assays?
HSP90 refold inh: inactive; SENP1 FRET inh: inactive; SENP8 block-1: inactive; SENP8 block-2: inactive; SENP6 inh: inactive; SENP7 inh: inactive

What do the screens show for `O=C(Cc1ccccc1)N/N=C/c1cc(Br)cc(Br)c1O`?
HSP90 refold inh: 16; SENP1 FRET inh: inactive; SENP8 block-1: inactive; SENP8 block-2: inactive; SENP6 inh: inactive; SENP7 inh: inactive

What do the screens show for `CS(=O)(=O)N1Cc2ccccc2CC1C(=O)OCC(=O)NCCc1ccc(S(N)(=O)=O)cc1` (centres undefined)?
SENP1 FRET inh: inactive; SENP8 block-1: inactive; SENP8 block-2: inactive; SENP6 inh: inactive; SENP7 inh: inactive

Results for COc1cc(/C=C2\SC(=O)N(c3ccc(Cl)cc3)C2=O)cc([N+](=O)[O-])c1O ?
HSP90 refold inh: 66; SENP1 FRET inh: inactive; SENP8 block-2: inactive

How did Cc1cc2nc(C(C)(C)C)c(Cc3ccccc3)n2c(C)c1Br do in these assays?
SENP1 FRET inh: inactive; SENP8 block-2: inactive

How did CCCC(=O)NC(c1ccccc1OC)c1ccc2cccnc2c1O (centres undefined) do in these assays?
HSP90 refold inh: 24; SENP1 FRET inh: inactive; SENP8 block-1: inactive; SENP8 block-2: inactive; SENP6 inh: inactive; SENP7 inh: inactive

How did Cc1cccc(-c2cc3c(N=O)c4ccccc4c-3n[nH]2)c1 do in these assays?
HSP90 refold inh: inactive; SENP1 FRET inh: inactive; SENP8 block-1: inactive; SENP8 block-2: inactive; SENP6 inh: 96; SENP7 inh: 99

Results for Cc1ccc(-c2c(CC(=O)O)c(C)nc3sc4c(c23)CCCC4)cc1 ?
HSP90 refold inh: inactive; SENP1 FRET inh: inactive; SENP8 block-1: inactive; SENP8 block-2: inactive; SENP6 inh: inactive; SENP7 inh: inactive

Results for CC1=NN(c2ccccc2)C(=O)/C1=C/C=C/C=C/N(C)C ?
HSP90 refold inh: inactive; SENP1 FRET inh: 33; SENP8 block-1: inactive; SENP8 block-2: inactive; SENP6 inh: inactive; SENP7 inh: inactive

How did CCn1c(COc2ccccc2)nnc1SCC(=O)Nc1ccc(N2CCOCC2)cc1 do in these assays?
HSP90 refold inh: inactive; SENP1 FRET inh: inactive; SENP8 block-1: inactive; SENP8 block-2: inactive; SENP6 inh: inactive; SENP7 inh: inactive

What do the screens show for `O=C(Nc1ccc(-c2cn3ccccc3n2)cc1)c1cccs1`?
HSP90 refold inh: inactive; SENP1 FRET inh: inactive; SENP8 block-1: inactive; SENP8 block-2: inactive; SENP6 inh: inactive; SENP7 inh: 52

Results for CCCCC(=O)NC(c1ccccc1OC)c1ccc2cccnc2c1O (centres undefined) ?
HSP90 refold inh: inactive; SENP1 FRET inh: inactive; SENP8 block-1: inactive; SENP8 block-2: inactive; SENP6 inh: inactive; SENP7 inh: inactive

How did Brc1csc(/C=N/Nc2nc3ccccc3s2)c1 do in these assays?
HSP90 refold inh: inactive; SENP1 FRET inh: inactive; SENP8 block-1: 57; SENP8 block-2: inactive; SENP6 inh: inactive; SENP7 inh: 76

What do the screens show for `COc1ccc(C)cc1NC(=O)C1CCN(S(=O)(=O)c2ccc3c(c2)NC(=O)CO3)CC1`?
HSP90 refold inh: inactive; SENP1 FRET inh: inactive; SENP8 block-1: inactive; SENP8 block-2: inactive; SENP6 inh: inactive; SENP7 inh: inactive

How did COC(=O)c1ccc(NC(=O)c2ccc(NS(=O)(=O)c3cccc4cccnc34)cc2)cc1 do in these assays?
HSP90 refold inh: 17; SENP1 FRET inh: inactive; SENP8 block-1: inactive; SENP8 block-2: inactive; SENP6 inh: inactive; SENP7 inh: inactive

How did CCc1cc(CNC(=O)c2ccc(OC3CCN(C(C)=O)CC3)c(OC)c2)on1 do in these assays?
HSP90 refold inh: inactive; SENP1 FRET inh: inactive; SENP8 block-1: inactive; SENP8 block-2: inactive; SENP6 inh: inactive; SENP7 inh: inactive

How did CS(=O)(=O)c1ccc2nc(NC(=O)c3ccccc3Br)sc2c1 do in these assays?
HSP90 refold inh: inactive; SENP1 FRET inh: inactive; SENP8 block-1: inactive; SENP8 block-2: inactive; SENP6 inh: inactive; SENP7 inh: inactive

Results for O/N=C/c1ccccc1OCc1ccccc1F ?
HSP90 refold inh: inactive; SENP1 FRET inh: inactive; SENP8 block-1: inactive; SENP8 block-2: inactive; SENP6 inh: inactive; SENP7 inh: inactive

Results for O=C1CCCN1CCC(=O)N1CCCC(N2CCN(c3ccccc3F)CC2)C1 (centres undefined) ?
HSP90 refold inh: inactive; SENP1 FRET inh: inactive; SENP8 block-1: inactive; SENP8 block-2: inactive; SENP6 inh: inactive; SENP7 inh: inactive

How did O=C(N/N=C/c1ccccc1OCC(=O)N1CCCC1)C(=O)Nc1ccccc1F do in these assays?
HSP90 refold inh: inactive; SENP1 FRET inh: inactive; SENP8 block-1: inactive; SENP8 block-2: inactive; SENP6 inh: 70; SENP7 inh: 61

How did O=C(COC(=O)c1ccc([N+](=O)[O-])o1)Nc1ccc2c(c1)OC(F)(F)O2 do in these assays?
SENP1 FRET inh: inactive; SENP8 block-2: inactive

Results for O=C(/C=C/Nc1cccc(C(F)(F)F)c1)c1ccco1 ?
HSP90 refold inh: inactive; SENP1 FRET inh: inactive; SENP8 block-1: inactive; SENP8 block-2: inactive; SENP6 inh: inactive; SENP7 inh: inactive

How did O=C(Nc1nc2ccccc2s1)C1CCCO1 (centres undefined) do in these assays?
HSP90 refold inh: inactive; SENP1 FRET inh: inactive; SENP8 block-1: inactive; SENP8 block-2: inactive; SENP6 inh: inactive; SENP7 inh: inactive

What do the screens show for `OC1COC(c2ccccc2)OC1C(O)C1OC(c2ccccc2)OCC1O` (centres undefined)?
SENP1 FRET inh: inactive; SENP8 block-2: inactive

What do the screens show for `CCCc1cc(N2CCOCC2)n2ncc(-c3ccccc3)c2n1`?
HSP90 refold inh: 17; SENP1 FRET inh: inactive; SENP8 block-1: inactive; SENP8 block-2: inactive; SENP6 inh: inactive; SENP7 inh: inactive

Results for NC(N)=Nc1nc2cc([N+](=O)[O-])ccc2o1 ?
HSP90 refold inh: inactive; SENP1 FRET inh: inactive; SENP8 block-1: inactive; SENP8 block-2: inactive; SENP6 inh: inactive; SENP7 inh: inactive

What do the screens show for `Oc1ccc(Br)cc1C=Nc1ccc(Cl)cc1`?
HSP90 refold inh: inactive; SENP1 FRET inh: inactive; SENP8 block-1: inactive; SENP8 block-2: inactive; SENP6 inh: inactive; SENP7 inh: inactive

How did CC1=NN(c2ccccc2)C(=O)/C1=C/c1c(O)n(-c2ccc(F)cc2)[nH]c1=O do in these assays?
HSP90 refold inh: inactive; SENP1 FRET inh: inactive; SENP8 block-1: inactive; SENP8 block-2: inactive; SENP6 inh: 58; SENP7 inh: inactive

How did CC(C)NC(=O)c1sc(=S)n2c1[nH]c(=O)c1ccc(C(=O)NCCc3ccc(Cl)cc3)cc12 do in these assays?
HSP90 refold inh: inactive; SENP1 FRET inh: 49; SENP8 block-1: inactive; SENP8 block-2: inactive; SENP6 inh: inactive; SENP7 inh: inactive

Screening results from PubChem BioAssay.
